Article PMC4976804 (Current Alzheimer research, 2015)

What was measured:
N2a cells = test: Cell viability of uninduced N2a cells in the presence of compounds; assay type: cell-based; details: 60 µM compound, 4 days 37°C, untreated = 100%
Method in brief: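 Uninduced N2a cells (no tau expression) grown 4 days at 37 °C in culture medium with test compound at 60 µM, or at several concentrations from 0 to 60 µM. Viability measured by MTT assay per kit instructions. Values normalised to the uninduced compound-untreated sample (100%).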

[1] = system: inducible N2aTau^4RDΔK280 cells; test: Inhibition of Tau aggregation in inducible N2a cells, ThS+ cells counted by FACS; assay type: cell-based
Method in brief: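 Inducible N2a-Tau4RDΔK280 cells in suspension, with 0.0005% (12 µM) ThS added. Tau induced with 1 µg/ml doxycycline. Compound at 60 µM, or 0–60 µM, for 4 days at 37 °C. Floating and adherent cells pooled, pelleted and PBS-washed. ThS+ cells counted by flow cytometry (ex 495/em 519 nm). Induced DMSO-treated sample set to 100%.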

O=C(NNc1nc(-c2ccc([N+](=O)[O-])cc2)cs1)c1ccc2nc[nH]c2c1 [BSc3094]
viability N2a cells (MTT) (N2a cells): 101.9 ± 3.8%
amount of ThS-positive cells (FACS), in words ([1]; 15 µM in the medium, 4 days, N2a cells expressing K18ΔK280): decreases
reduction of Tau^4RDΔK280 aggregation in N2a cells compared to control ([1]; 60 µM compound, ThS+ cells by FACS): 93%
effectiveness in reducing aggregation in N2a cells relative to the best hits ([1]; compared to our best hits): 2-3
